Experimental data from ChEMBL document CHEMBL1629527, “In vitro antifungal activities of bis(alkylpyridinium)alkane compounds against pathogenic yeasts and molds” (Antimicrob Agents Chemother, 2010).
Converted amounts (≈) assume the structure as drawn.

Columns and labels:
Candida dubliniensis = assay: Antifungal activity against Candida dubliniensis after 24 to 72 hrs by broth microdilution method; assay type: functional
How it was run: (§1)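 Broth microdilution MIC per CLSI M27-A3 (yeasts) or M38-A2 (molds). RPMI 1640 with L-glutamine, without bicarbonate, buffered to pH 7.0 with 0.165 M MOPS. Final test range for the compounds was 0.175–87.5 μM. Incubation at 35°C with visual reading at 24–72 h. MIC was the lowest concentration giving 100% inhibition versus the growth control (azoles 50% or 100%, by organism). Each isolate was run in duplicate in two independent experiments.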

[1] = system: Cryptococcus gattii species complex; assay: Antifungal activity against Cryptococcus gattii after 24 to 72 hrs by broth microdilution method; assay type: functional, Cryptococcus bacillisporus; how it was run: as §1
Clavispora lusitaniae = assay: Antifungal activity against Candida lusitaniae after 24 to 72 hrs by broth microdilution method; assay type: functional; how it was run: as §1
Candida parapsilosis = assay: Antifungal activity against Candida parapsilosis after 24 to 72 hrs by broth microdilution method; assay type: functional; conditions: Lodderomyces parapsilosis; how it was run: as §1
Pichia kudriavzevii = assay: Antifungal activity against Candida krusei after 24 to 72 hrs by broth microdilution method; assay type: functional; how it was run: as §1
[2] = system: Meyerozyma guilliermondii; assay: Antifungal activity against Candida guilliermondii after 24 to 72 hrs by broth microdilution method; assay type: functional; how it was run: as §1
Candida tropicalis = assay: Antifungal activity against Candida tropicalis after 24 to 72 hrs by broth microdilution method; assay type: functional; how it was run: as §1
Cryptococcus neoformans = assay: Antifungal activity against Cryptococcus neoformans after 24 to 72 hrs by broth microdilution method; assay type: functional; how it was run: as §1
Nakaseomyces glabratus = assay: Antifungal activity against Candida glabrata after 24 to 72 hrs by broth microdilution method; assay type: functional; how it was run: as §1
Candida albicans = assay: Antifungal activity against Candida albicans after 24 to 72 hrs by broth microdilution method; assay type: functional
How it was run: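 CLSI M27-A3 broth microdilution for yeasts in RPMI 1640 with L-glutamine and no bicarbonate, buffered with 0.165 M MOPS to pH 7.0. Compounds were dissolved in water and tested at 0.175–87.5 μM final, 35°C. MIC was read visually at 24–72 h as 100% inhibition versus growth control. For MFC, 30 μl from clear wells went onto SDA at 35°C for 48–72 h, reading the lowest concentration without colonies. Duplicates, two independent runs.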

Compound	MIC (Candida dubliniensis) [µg/mL]	MIC50 (Candida dubliniensis) [µg/mL]	MIC90 (Candida dubliniensis) [µg/mL]	MIC [1] [µg/mL]	MIC50 [1] [µg/mL]	MIC90 [1] [µg/mL]	MIC (Clavispora lusitaniae) [µg/mL]	MIC50 (Clavispora lusitaniae) [µg/mL]	MIC90 (Clavispora lusitaniae) [µg/mL]	MIC (Candida parapsilosis) [µg/mL]	MIC50 (Candida parapsilosis) [µg/mL]	MIC90 (Candida parapsilosis) [µg/mL]	MIC (Pichia kudriavzevii) [µg/mL]	MIC50 (Pichia kudriavzevii) [µg/mL]	MIC90 (Pichia kudriavzevii) [µg/mL]	MIC [2] [µg/mL]	MIC50 [2] [µg/mL]	MIC90 [2] [µg/mL]	MIC (Candida tropicalis) [µg/mL]	MIC50 (Candida tropicalis) [µg/mL]	further results
CCC(C)n1ncn(-c2ccc(N3CCN(c4ccc(OCC5COC(Cn6cncn6)(c6ccc(Cl)cc6Cl)O5)cc4)CC3)cc2)c1=O (stereo not given) [ITRACONAZOLE]	0.028 (≈ 0.0397 µM)	0.03 (≈ 0.0425 µM)	0.06 (≈ 0.085 µM)	0.07 (≈ 0.0992 µM)	0.06 (≈ 0.085 µM)	0.125 (≈ 0.177 µM)	0.09 (≈ 0.128 µM)	0.06 (≈ 0.085 µM)	0.25 (≈ 0.354 µM)	0.07 (≈ 0.0992 µM)	0.06 (≈ 0.085 µM)	0.125 (≈ 0.177 µM)	0.33 (≈ 0.468 µM)	0.25 (≈ 0.354 µM)	0.5 (≈ 0.709 µM)	0.5 (≈ 0.709 µM)	0.5 (≈ 0.709 µM)	1 (≈ 1.42 µM)	0.11 (≈ 0.156 µM)	0.125 (≈ 0.177 µM)	MIC90 (Candida tropicalis): 0.25 µg/mL (≈ 0.354 µM); MIC (Cryptococcus neoformans): 0.06 µg/mL (≈ 0.085 µM); MIC50 (Cryptococcus neoformans): 0.06 µg/mL (≈ 0.085 µM); MIC90 (Cryptococcus neoformans): 0.125 µg/mL (≈ 0.177 µM); MIC (Nakaseomyces glabratus): 1.15 µg/mL (≈ 1.63 µM); MIC50 (Nakaseomyces glabratus): 0.5 µg/mL (≈ 0.709 µM); MIC90 (Nakaseomyces glabratus): 16 µg/mL (≈ 22.7 µM); MIC (Candida albicans): 0.07 µg/mL (≈ 0.0992 µM); MIC50 (Candida albicans): 0.04 µg/mL (≈ 0.0567 µM); MIC90 (Candida albicans): 0.09 µg/mL (≈ 0.128 µM)
C[C@@H]1[C@H](O)[C@@H](C)/C=C/C=C/C=C/C=C/C=C/C=C/C=C/[C@H](O[C@@H]2O[C@H](C)[C@@H](O)[C@H](N)[C@@H]2O)C[C@@H]2O[C@](O)(C[C@@H](O)C[C@@H](O)[C@H](O)CC[C@@H](O)C[C@@H](O)CC(=O)O[C@H]1C)C[C@H](O)[C@H]2C(=O)O [AMPHOTERICIN B]	0.1 (≈ 0.108 µM)	0.125 (≈ 0.135 µM)	0.125 (≈ 0.135 µM)	0.19 (≈ 0.206 µM)	0.25 (≈ 0.271 µM)	0.25 (≈ 0.271 µM)	0.12 (≈ 0.13 µM)	0.125 (≈ 0.135 µM)	0.25 (≈ 0.271 µM)	0.28 (≈ 0.303 µM)	0.25 (≈ 0.271 µM)	0.5 (≈ 0.541 µM)	0.22 (≈ 0.238 µM)	0.25 (≈ 0.271 µM)	0.5 (≈ 0.541 µM)	0.15 (≈ 0.162 µM)	0.125 (≈ 0.135 µM)	0.25 (≈ 0.271 µM)	0.22 (≈ 0.238 µM)	0.25 (≈ 0.271 µM)	MIC90 (Candida tropicalis): 0.5 µg/mL (≈ 0.541 µM); MIC (Cryptococcus neoformans): 0.19 µg/mL (≈ 0.206 µM); MIC50 (Cryptococcus neoformans): 0.25 µg/mL (≈ 0.271 µM); MIC90 (Cryptococcus neoformans): 0.5 µg/mL (≈ 0.541 µM); MIC (Nakaseomyces glabratus): 0.18 µg/mL (≈ 0.195 µM); MIC50 (Nakaseomyces glabratus): 0.125 µg/mL (≈ 0.135 µM); MIC90 (Nakaseomyces glabratus): 0.25 µg/mL (≈ 0.271 µM); MIC (Candida albicans): 0.2 µg/mL (≈ 0.216 µM); MIC50 (Candida albicans): 0.25 µg/mL (≈ 0.271 µM); MIC90 (Candida albicans): 0.5 µg/mL (≈ 0.541 µM)
CC[C@@H]([C@H](C)O)n1ncn(-c2ccc(N3CCN(c4ccc(OC[C@@H]5CO[C@@](Cn6cncn6)(c6ccc(F)cc6F)C5)cc4)CC3)cc2)c1=O [POSACONAZOLE]	0.014 (≈ 0.02 µM)	0.008 (≈ 0.0114 µM)	0.03 (≈ 0.0428 µM)	0.04 (≈ 0.0571 µM)	0.03 (≈ 0.0428 µM)	0.06 (≈ 0.0856 µM)	0.015 (≈ 0.0214 µM)	0.016 (≈ 0.0228 µM)	0.03 (≈ 0.0428 µM)	0.049 (≈ 0.0699 µM)	0.06 (≈ 0.0856 µM)	0.06 (≈ 0.0856 µM)	0.18 (≈ 0.257 µM)	0.125 (≈ 0.178 µM)	0.25 (≈ 0.357 µM)	0.14 (≈ 0.2 µM)	0.125 (≈ 0.178 µM)	0.25 (≈ 0.357 µM)	0.061 (≈ 0.087 µM)	0.06 (≈ 0.0856 µM)	MIC90 (Candida tropicalis): 0.25 µg/mL (≈ 0.357 µM); MIC (Cryptococcus neoformans): 0.07 µg/mL (≈ 0.0999 µM); MIC50 (Cryptococcus neoformans): 0.06 µg/mL (≈ 0.0856 µM); MIC90 (Cryptococcus neoformans): 0.125 µg/mL (≈ 0.178 µM); MIC (Nakaseomyces glabratus): 1.23 µg/mL (≈ 1.76 µM); MIC50 (Nakaseomyces glabratus): 1 µg/mL (≈ 1.43 µM); MIC90 (Nakaseomyces glabratus): 8 µg/mL (≈ 11.4 µM); MIC (Candida albicans): 0.04 µg/mL (≈ 0.0571 µM); MIC50 (Candida albicans): 0.02 µg/mL (≈ 0.0285 µM); MIC90 (Candida albicans): 0.18 µg/mL (≈ 0.257 µM)
C[C@@H](c1ncncc1F)[C@](O)(Cn1cncn1)c1ccc(F)cc1F [VORICONAZOLE]	0.011 (≈ 0.0315 µM)	0.008 (≈ 0.0229 µM)	0.016 (≈ 0.0458 µM)	0.05 (≈ 0.143 µM)	0.06 (≈ 0.172 µM)	0.06 (≈ 0.172 µM)	0.02 (≈ 0.0573 µM)	0.03 (≈ 0.0859 µM)	0.16 (≈ 0.458 µM)	0.043 (≈ 0.123 µM)	0.06 (≈ 0.172 µM)	0.06 (≈ 0.172 µM)	0.41 (≈ 1.17 µM)	0.25 (≈ 0.716 µM)	1 (≈ 2.86 µM)	0.124 (≈ 0.355 µM)	0.125 (≈ 0.358 µM)	0.25 (≈ 0.716 µM)	0.07 (≈ 0.2 µM)	0.125 (≈ 0.358 µM)	MIC90 (Candida tropicalis): 0.25 µg/mL (≈ 0.716 µM); MIC (Cryptococcus neoformans): 0.04 µg/mL (≈ 0.115 µM); MIC50 (Cryptococcus neoformans): 0.03 µg/mL (≈ 0.0859 µM); MIC90 (Cryptococcus neoformans): 0.125 µg/mL (≈ 0.358 µM); MIC (Nakaseomyces glabratus): 0.41 µg/mL (≈ 1.17 µM); MIC50 (Nakaseomyces glabratus): 0.25 µg/mL (≈ 0.716 µM); MIC90 (Nakaseomyces glabratus): 4 µg/mL (≈ 11.5 µM); MIC (Candida albicans): 0.04 µg/mL (≈ 0.115 µM); MIC50 (Candida albicans): 0.01 µg/mL (≈ 0.0286 µM); MIC90 (Candida albicans): 0.17 µg/mL (≈ 0.487 µM)
CC[C@H](C)C[C@H](C)CCCCCCCCC(=O)N[C@H]1C[C@@H](O)[C@@H](NCCN)NC(=O)[C@@H]2[C@@H](O)CCN2C(=O)[C@H]([C@H](O)CCN)NC(=O)[C@H]([C@H](O)[C@@H](O)c2ccc(O)cc2)NC(=O)[C@@H]2C[C@@H](O)CN2C(=O)[C@H]([C@@H](C)O)NC1=O [CASPOFUNGIN]	0.07 (≈ 0.064 µM)	0.06 (≈ 0.0549 µM)	0.125 (≈ 0.114 µM)	8 (≈ 7.32 µM)	8 (≈ 7.32 µM)	8 (≈ 7.32 µM)	0.54 (≈ 0.494 µM)	0.5 (≈ 0.457 µM)	1 (≈ 0.915 µM)	0.66 (≈ 0.604 µM)	0.5 (≈ 0.457 µM)	1 (≈ 0.915 µM)	0.31 (≈ 0.284 µM)	0.25 (≈ 0.229 µM)	0.5 (≈ 0.457 µM)	1.15 (≈ 1.05 µM)	1 (≈ 0.915 µM)	2 (≈ 1.83 µM)	0.14 (≈ 0.128 µM)	0.125 (≈ 0.114 µM)	MIC90 (Candida tropicalis): 0.25 µg/mL (≈ 0.229 µM); MIC (Cryptococcus neoformans): 8 µg/mL (≈ 7.32 µM); MIC50 (Cryptococcus neoformans): 8 µg/mL (≈ 7.32 µM); MIC90 (Cryptococcus neoformans): 8 µg/mL (≈ 7.32 µM); MIC (Nakaseomyces glabratus): 0.19 µg/mL (≈ 0.174 µM); MIC50 (Nakaseomyces glabratus): 0.125 µg/mL (≈ 0.114 µM); MIC90 (Nakaseomyces glabratus): 0.25 µg/mL (≈ 0.229 µM); MIC (Candida albicans): 0.12 µg/mL (≈ 0.11 µM); MIC50 (Candida albicans): 0.14 µg/mL (≈ 0.128 µM); MIC90 (Candida albicans): 0.27 µg/mL (≈ 0.247 µM)
OC(Cn1cncn1)(Cn1cncn1)c1ccc(F)cc1F [FLUCONAZOLE]	0.43 (≈ 1.4 µM)	0.25 (≈ 0.816 µM)	0.5 (≈ 1.63 µM)	4 (≈ 13.1 µM)	4 (≈ 13.1 µM)	8 (≈ 26.1 µM)	2.64 (≈ 8.62 µM)	2 (≈ 6.53 µM)	4 (≈ 13.1 µM)	2.14 (≈ 6.99 µM)	2 (≈ 6.53 µM)	4 (≈ 13.1 µM)	84.5 (≈ 276 µM)	64 (≈ 209 µM)	128 (≈ 418 µM)	7.46 (≈ 24.4 µM)	4 (≈ 13.1 µM)	16 (≈ 52.2 µM)	1.41 (≈ 4.6 µM)	1 (≈ 3.27 µM)	MIC90 (Candida tropicalis): 4 µg/mL (≈ 13.1 µM); MIC (Cryptococcus neoformans): 4.59 µg/mL (≈ 15 µM); MIC50 (Cryptococcus neoformans): 4 µg/mL (≈ 13.1 µM); MIC90 (Cryptococcus neoformans): 16 µg/mL (≈ 52.2 µM); MIC (Nakaseomyces glabratus): 32 µg/mL (≈ 104 µM); MIC50 (Nakaseomyces glabratus): 16 µg/mL (≈ 52.2 µM); MIC90 (Nakaseomyces glabratus): 256 µg/mL (≈ 836 µM); MIC (Candida albicans): 1.15 µg/mL (≈ 3.75 µM); MIC50 (Candida albicans): 0.5 µg/mL (≈ 1.63 µM); MIC90 (Candida albicans): 16 µg/mL (≈ 52.2 µM)
